Screening data from PubChem.
Kir21 block: Kir2.1 (mouse) channel inhibition; P35561; HEK293-Kir2.1, FluxOR thallium flux fluorescence; active compounds read low; B-score at 10 µM; actives 0.85% (n = 310,000); AID 1672;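 active = fluorescence ratio B-score at or below minus 3 SD of library scores, with starting-brightness B-score within 2 SD, cut at about -4.2 in these data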;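 note: channel flux triggered by added potassium and thallium sulfate stimulus; B-score of peak minus minimum fluorescence over baseline after thallium stimulus; more negative B-score means stronger Kir2.1 block with less thallium influx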
hERG protect: compounds protecting human hERG from proarrhythmic drug block; AID 1511; actives 0.51% (n = 310,000); activation (rescue from dofetilide block), less the hit threshold, % at 10 µM; Q12809; CHO-hERG, FluxOR thallium flux, dofetilide IC70 present;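 active = activation above the mean of controls blocked by dofetilide plus 5 SD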;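 note: thallium influx through hERG after potassium depolarization seen as dye fluorescence rise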
KCNK3 inh: human KCNK3 channel inhibition, primary screen; AID 602410; B-score at 10 µM; CHO-KCNK3 thallium flux, FluxOR fluorescence; active compounds read low; O14649; actives 0.84% (n = 340,000);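 active = B-score under library mean minus 4 SD, starting fluorescence ratio at most library mean plus 5 SD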;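 note: more negative B-score means stronger inhibition of thallium flux through KCNK3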
KCNQ1 pot: potentiates or activates the human KCNQ1 potassium channel; CHO-K1 KCNQ1, thallium flux FluxOR fluorescence; active compounds read high; B-score at 10 µM; actives 0.35% (n = 310,000); AID 2648;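 active = fluorescence ratio B-score, a plate-corrected score, at least three library SD, with initial intensity B-score within 5 SD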
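assay system = CHO-K1 cells stably expressing KCNQ1 | medium = assay buffer, equal DMSO in all wells | timing = 37 °C overnight plating, 90-min dark dye load, 20-min compound pretreatment | measured by = kinetic FluxOR thallium fluorescence, 10-s 1-Hz baseline, 110-s post-stimulus read | measure = fluorescence change relative to baseline, converted to B score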
KCNK9 inh: blocks the human KCNK9 two-pore domain potassium channel | HEK293 KCNK9, FluxOR thallium flux fluorescence; active compounds read low | B-score at 10 µM | actives 1.2% (n = 310,000);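 active = ratio B-score over 3 SD below the library mean, with starting fluorescence within 5 SD of its mean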;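 note: negative B-score means less thallium flux so channel inhibition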
Target sequence (Q9NPC2 whole entry, looked up, the tested form may be a part): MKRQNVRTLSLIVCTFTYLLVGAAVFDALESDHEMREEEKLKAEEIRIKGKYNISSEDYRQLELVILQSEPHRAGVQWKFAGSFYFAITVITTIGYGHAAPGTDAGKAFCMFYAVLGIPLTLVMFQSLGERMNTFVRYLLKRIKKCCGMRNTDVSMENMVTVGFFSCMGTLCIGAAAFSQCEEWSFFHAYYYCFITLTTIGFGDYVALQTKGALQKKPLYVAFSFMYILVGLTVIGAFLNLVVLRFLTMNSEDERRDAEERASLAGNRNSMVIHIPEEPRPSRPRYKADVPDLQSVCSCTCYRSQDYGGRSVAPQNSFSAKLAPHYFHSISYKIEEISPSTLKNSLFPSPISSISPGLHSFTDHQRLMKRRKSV
KCNQ1 block: blocks the human KCNQ1 potassium channel; P51787; CHO-K1 KCNQ1, FluxOR thallium flux fluorescence; active compounds read high; B-score at 10 µM; actives 1.3% (n = 310,000);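 active = compounds whose thallium flux B-score, printed positive for inhibition, exceeds three library SD while starting fluorescence stays within three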;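 note: channel opened by potassium depolarization with thallium stimulus after 20 min compound exposure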
Numbers without * were called inactive; i = inactive; . = no result given. The list is not random: actives were taken first. Their share in the collection is about 3.7%.

SMILES	Kir21 block	hERG protect	KCNK3 inh	KCNQ1 pot	KCNK9 inh	KCNQ1 block
CCOC(=O)c1cc(CC)sc1NC(=O)Cc1ccccc1	0.99	-12.6	i	i	-7.65*	i
CC12CCC(=O)N1C(C(=O)Nc1nc3ccc(F)cc3s1)CS2 (stereo unspecified)	.	.	i	.	.	.
COc1ccc(CN(CCC(c2ccc(F)cc2)C2CCOC(C)(C)C2)C(=O)c2ccco2)cc1 (stereo unspecified)	-0.62	-26.0	i	i	-11.3*	i
NCC(O)(c1ccc(Cl)cc1)c1ccc(Cl)cc1	-3.12	-17.1	i	i	i	i
O=C1N(Cc2ccc(F)cc2)CCN1c1ccc(F)cc1	-0.45	-14.4	i	19*	i	i
Cc1cc2c(cc1C)CSC(c1ccccc1OC(=O)C(C)(C)C)SC2	-0.05	-11.5	i	i	i	6*
COC(=O)c1ccc(NC(=O)CCCN2C(=O)NC(C)(C)C2=O)cc1	.	.	i	.	.	.
Cc1ccc(NC(=O)c2ccc(C(=O)c3ccccc3)cc2)nc1	1.14	-3.9	i	i	i	i
Cc1noc(C)c1CSc1nnc2scc(-c3ccc(Cl)cc3)n12	-4.38*	-12.0	i	i	i	i
O=C(COC(=O)CCSc1ccccc1)Nc1ccccc1	.	.	i	.	.	.
CCOC(=O)/C(C)=N/NC(=O)c1cccc([N+](=O)[O-])c1	-0.76	11.7*	i	i	i	i
COc1cc(/C=N/NC(=O)c2ccc([N+](=O)[O-])cc2Cl)cc(Br)c1O	0.93	-5.7	i	i	i	i
CC[C@H](C)[C@H](NC(=O)OCc1ccccc1)C(=O)Nc1ccc(NC(C)=O)cc1	0.52	-2.2	i	i	i	i
O=[N+]([O-])c1ccc(N(c2ccccc2)c2ccccc2)cc1	0.49	-25.5	i	i	i	9*
O=C1C(=O)N(C/C=C/c2ccccc2)c2ccccc21	1.31	-2.1	i	i	i	i
N#CC1(Cc2ccccc2Cl)c2ccccc2C=CN1C(=O)c1ccccc1 (stereo unspecified)	0.29	-12.0	i	i	i	8*
CCc1ccc(S(=O)(=O)NCc2csc(-c3ccccc3)n2)s1	-6.29*	-6.6	i	i	i	i
O=C(/C=C/c1ccc([N+](=O)[O-])cc1)c1ccccc(=O)c1O	.	.	i	.	.	.
CC(O)CNCc1ccc(-c2ccccc2)cc1 (stereo unspecified)	0.15	-8.1	i	i	i	i
COC(CN(C)S(=O)(=O)c1cc2c3c(c1)CCN3C(=O)CC2)OC	0.01	-5.1	i	i	i	i
Cc1cccc(N(C)S(=O)(=O)c2cccc3nsnc23)c1	-4.28*	-5.3	i	i	i	i
O=C1NN(c2ccc(Cl)c(Cl)c2)C(=O)/C1=C/c1cccc(OC(=O)c2cccs2)c1	-4.38*	-16.1	.	12*	i	i
COc1cccc(CN2CCN(Cc3cccn3-c3cccnc3)CC2CCO)c1 (stereo unspecified)	0.26	-4.1	i	i	i	i
Cc1ccc(S(=O)(=O)N[C@H](C(=O)Oc2ccc3c(C(F)(F)F)cc(=O)oc3c2)c2ccccc2)cc1	-0.62	-6.5	i	i	i	9*
COc1ccccc1OCC(O)Cn1c(=N)n(Cc2ccccc2)c2ccccc21 (stereo unspecified)	-4.6*	-17.9	i	i	i	i
COC(=O)C1=C(C)N=c2s/c(=C/c3ccoc3)c(=O)n2C1c1ccccc1 (stereo unspecified)	-1.2	-18.1	i	i	i	9*
COc1ccc(C2C(C(=O)c3ccco3)=C(O)C(=O)N2c2nnc(C)s2)cc1 (stereo unspecified)	-1.78	-8.9	i	i	i	i
CC(C)Cc1nc2ccccc2n1CCc1ccccc1	-6.55*	-14.1	i	i	i	i
